# ChEMBL document CHEMBL3045304, “Sesquiterpene lactones with potential use as natural herbicide models. 2. guaianolides” (2000)
# Activity calls are given as the source filed them. No cut-off for these calls is given here.
# Tests used:
# [1] = tested on: Allium cepa; experiment: Inhibition of hypocotyl length of Allium cepa cv. Valenciana (onion) at 0.1 mM or 1 mM after 7 days relative to untreated control
# [2] = tested on: Lactuca sativa; experiment: Stimulation of germination of Lactuca sativa cv. Roman (lettuce) at 0.1 mM or 1 mM after 5 days relative to untreated control; format: functional
# Outline: (§1)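 Lettuce and tomato seeds, 25 per dish on filter paper, received 5 mL test solution. Incubation was 5 days in the dark at 25 °C, with four replicates per concentration. Solutions were made at 10^-3 or 10^-4 M in 10 mM MES, diluted serially, and adjusted to pH 6.0. Parallel controls were run. Results are % difference from control.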
# [3] = tested on: Lactuca sativa; experiment: Stimulation of root length of Lactuca sativa cv. Roman (lettuce) at 0.1 mM or 1 mM after 5 days relative to untreated control; format: functional
# Outline: as §1
# [4] = tested on: Solanum lycopersicum; experiment: Inhibition of germination of Solanum lycopersicum cv. Tres Cantos (tomato) at 0.1 mM or 1 mM after 5 days relative to untreated control; format: functional
# Outline: as §1
# [5] = tested on: Allium cepa; experiment: Stimulation of germination of Allium cepa cv. Valenciana (onion) at 0.1 mM or 1 mM after 5 days relative to untreated control; format: functional
# [6] = tested on: Solanum lycopersicum; experiment: Stimulation of germination of Solanum lycopersicum cv. Tres Cantos (tomato) at 0.1 mM or 1 mM after 5 days relative to untreated control; format: functional
# Outline: as §1
# [7] = tested on: Triticum aestivum; experiment: Stimulation of hypocotyl length of Triticum aestivum cv. Cortex (wheat) at 0.1 mM or 1 mM after 5 days relative to untreated control; format: functional
# Outline: (§2)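 Wheat: 10 seeds per dish on filter paper with 5 mL test solution, 5 days in the dark at 25 °C, 10 replicates per concentration. Stock test solutions were 10^-3 or 10^-4 M in 10 mM MES, with lower levels made by dilution, all at pH 6.0. Parallel controls were run. Output is % difference from control.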
# [8] = tested on: Lepidium sativum; experiment: Stimulation of hypocotyl length of Lepidium sativum at 0.1 mM or 1 mM after 5 days relative to untreated control; format: functional
# [9] = tested on: Solanum lycopersicum; experiment: Stimulation of root length of Solanum lycopersicum cv. Tres Cantos (tomato) at 0.1 mM or 1 mM after 5 days relative to untreated control; format: functional
# Outline: as §1
# [10] = tested on: Lactuca sativa; experiment: Inhibition of root length of Lactuca sativa cv. Roman (lettuce) at 0.1 mM or 1 mM after 5 days relative to untreated control; format: functional
# Outline: as §1
# [11] = tested on: Lepidium sativum; experiment: Stimulation of root length of Lepidium sativum at 0.1 mM or 1 mM after 5 days relative to untreated control; format: functional
# [12] = tested on: Triticum aestivum; experiment: Inhibition of root length of Triticum aestivum cv. Cortex (wheat) at 0.1 mM or 1 mM after 5 days relative to untreated control; format: functional
# Outline: as §2
# [13] = tested on: Lepidium sativum; experiment: Inhibition of root length of Lepidium sativum at 0.1 mM or 1 mM after 4 days relative to untreated control
# [14] = tested on: Triticum aestivum; experiment: Stimulation of germination of Triticum aestivum cv. Cortex (wheat) at 0.1 mM or 1 mM after 5 days relative to untreated control; format: functional
# Outline: as §2
# [15] = tested on: Allium cepa; experiment: Stimulation of root length of Allium cepa cv. Valenciana (onion) at 0.1 mM or 1 mM after 7 days relative to untreated control
# [16] = tested on: Triticum aestivum; experiment: Stimulation of root length of Triticum aestivum cv. Cortex (wheat) at 0.1 mM or 1 mM after 5 days relative to untreated control; format: functional
# Outline: as §2
# [17] = tested on: Lepidium sativum; experiment: Inhibition of germination of Lepidium sativum at 0.1 mM or 1 mM after 4 days relative to untreated control
# [18] = tested on: Allium cepa; experiment: Stimulation of hypocotyl length of Allium cepa cv. Valenciana (onion) at 0.1 mM or 1 mM after 7 days relative to untreated control
# [19] = tested on: Lactuca sativa; experiment: Inhibition of hypocotyl length of Lactuca sativa cv. Roman (lettuce) at 0.1 mM or 1 mM after 5 days relative to untreated control; format: functional
# Outline: as §1
# [20] = tested on: Lactuca sativa; experiment: Stimulation of hypocotyl length of Lactuca sativa cv. Roman (lettuce) at 0.1 mM or 1 mM after 5 days relative to untreated control; format: functional
# Outline: as §1
# [21] = tested on: Triticum aestivum; experiment: Inhibition of hypocotyl length of Triticum aestivum cv. Cortex (wheat) at 0.1 mM or 1 mM after 5 days relative to untreated control; format: functional
# Outline: as §2
# [22] = tested on: Lactuca sativa; experiment: Inhibition of germination of Lactuca sativa cv. Roman (lettuce) at 0.1 mM or 1 mM after 5 days relative to untreated control; format: functional
# Outline: as §1
# [23] = tested on: Lepidium sativum; experiment: Inhibition of hypocotyl length of Lepidium sativum at 0.1 mM or 1 mM after 5 days relative to untreated control; format: functional
# [24] = tested on: Solanum lycopersicum; experiment: Inhibition of hypocotyl length of Solanum lycopersicum cv. Tres Cantos (tomato) at 0.1 mM or 1 mM after 5 days relative to untreated control; format: functional
# Outline: as §1
# [25] = tested on: Allium cepa; experiment: Inhibition of root length of Allium cepa cv. Valenciana (onion) at 0.1 mM or 1 mM after 5 days relative to untreated control; format: functional
# [26] = tested on: Solanum lycopersicum; experiment: Inhibition of root length of Solanum lycopersicum cv. Tres Cantos (tomato) at 0.1 mM or 1 mM after 5 days relative to untreated control; format: functional
# Outline: as §1
# [27] = tested on: Solanum lycopersicum; experiment: Stimulation of hypocotyl length of Solanum lycopersicum cv. Tres Cantos (tomato) at 0.1 mM or 1 mM after 5 days relative to untreated control; format: functional
# Outline: as §1
# [28] = tested on: Allium cepa; experiment: Inhibition of germination of Allium cepa cv. Valenciana (onion) at 0.1 mM or 1 mM after 5 days relative to untreated control; format: functional
# [29] = tested on: Triticum aestivum; experiment: Inhibition of germination of Triticum aestivum cv. Cortex (wheat) at 0.1 mM or 1 mM after 5 days relative to untreated control; format: functional
# Outline: as §2
smiles,measurement,setting,value
C=C1CC[C@H]2C(=C)CC[C@@H](C(=C)CO)[C@H](O)[C@@H]12,inhibition,[1],inactive
same,Activity,[2],inactive
same,Activity,[3],inactive
same,inhibition (INH),[4],20%
same,Activity,[5],inactive
same,Activity,[6],20%
same,Activity,[7],<20%
same,Activity,[8],inactive
same,Activity,[9],<20%
same,inhibition,[10],inactive
same,Activity,[11],inactive
same,inhibition (INH),[12],20%
same,inhibition,[13],inactive
same,Activity,[14],inactive
same,Activity,[15],inactive
same,Activity,[16],20%
same,Activity,[17],inactive
same,inhibition,[17],inactive
same,Activity,[18],inactive
same,inhibition (INH),[19],<20%
same,Activity,[20],<20%
same,inhibition (INH),[21],<20%
same,inhibition,[22],inactive
same,inhibition,[23],inactive
same,inhibition,[24],inactive
same,inhibition,[25],inactive
same,inhibition (INH),[26],<20%
same,Activity,[27],inactive
same,inhibition,[28],inactive
same,inhibition,[29],inactive
